According to ChEMBL document CHEMBL1138354, “2-(2'-((dimethylamino)methyl)-4'-(fluoroalkoxy)-phenylthio)benzenamine derivatives as serotonin transporter imaging agents” (J Med Chem, 2007):

Tests used:
[1] = test system: Nucleic Acid; test: Ratio of drug level in hypothalamus to cerebellum in rat after 120 mins; assay type: ADME, tissue-based; conditions: in vivo, 2 h
Summary of the method: (§1)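 Rats, 3 per group, given ¹⁸F tracer (10–100 μCi, 0.2 ml sterile water with 1 mg/mL BSA) into the femoral vein under isoflurane. Brain regions, including hypothalamus, striatum and cerebellum, dissected, weighed and counted. % dose/g calculated against a 1% diluted aliquot of the dose. Region/cerebellum ratio is region %dose/g divided by cerebellum %dose/g. SD of the ratio propagated from both means and SDs.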

[2] = target: Sodium-dependent dopamine transporter (Homo sapiens, UniProt Q01959); test: Displacement of [125I]N-(3'-iodopropen-2'yl)-2-beta-carbomethoxy-3-beta-(4-chlorophenyl)tropane from DAT expressed in LLCPK1 cells; assay type: cell-based, LLC-PK1
Summary of the method: (§2)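 Membrane homogenates from LLC-PK1 cells, each line overexpressing one transporter. Membranes (30–80 μg protein) in 50 mM Tris-HCl pH 7.4, 120 mM NaCl, 5 mM KCl, 0.1% BSA. Radioligands: 0.09 nM for SERT, 0.06 nM for DAT, 0.06 nM for NET. Competitor at 8–10 concentrations, 10⁻¹⁰ to 10⁻⁵ M. Incubated 1 hr at room temperature. Filtered on PEI-presoaked glass fiber and gamma counted. Ki from nonlinear regression, n = 3.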

[3] = target: Sodium-dependent serotonin transporter (Homo sapiens, UniProt P31645); test: Displacement of [125I]5-iodo-2-[[2,2-[(dimethylamino)methyl]phenyl]thio]benzyl alcohol from SERT expressed in LLCPK1 cells; assay type: cell-based, LLC-PK1; summary of the method: as §2
[4] = target: Sodium-dependent noradrenaline transporter (Homo sapiens, UniProt P23975); test: Displacement of [125I]iodonisoxetine from NET expressed in LLCPK1 cells; assay type: cell-based, LLC-PK1; summary of the method: as §2
[5] = test system: Brain; test: Biodistribution in iv dosed rat brain after 30 mins; assay type: ADME, organism-based; conditions: in vivo, 0.5 h
Summary of the method: (§3)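 [18F]-labeled tracer was given to rats under isoflurane anesthesia: 0.2 ml sterile water with 1 mg/mL BSA and 10–100 μCi, into the femoral vein. Three rats per group. Animals were killed by cervical dislocation under anesthesia at the stated time. Organs were removed, weighed and counted. Uptake was calculated as percent dose against a 1% aliquot of the injected dose counted alongside.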

[6] = test system: Brain; test: Biodistribution in iv dosed rat brain after 120 mins; assay type: ADME, organism-based; conditions: in vivo, 2 h; summary of the method: as §3
[7] = test system: Nucleic Acid; test: Ratio of drug level in hypothalamus to cerebellum in rat after 30 mins; assay type: ADME, tissue-based; conditions: in vivo, 0.5 h; summary of the method: as §1
[8] = Partition coefficient, log P at pH 7.4; assay type: physicochemical; conditions: octanol/water

Sequence of Sodium-dependent serotonin transporter (P31645 whole entry): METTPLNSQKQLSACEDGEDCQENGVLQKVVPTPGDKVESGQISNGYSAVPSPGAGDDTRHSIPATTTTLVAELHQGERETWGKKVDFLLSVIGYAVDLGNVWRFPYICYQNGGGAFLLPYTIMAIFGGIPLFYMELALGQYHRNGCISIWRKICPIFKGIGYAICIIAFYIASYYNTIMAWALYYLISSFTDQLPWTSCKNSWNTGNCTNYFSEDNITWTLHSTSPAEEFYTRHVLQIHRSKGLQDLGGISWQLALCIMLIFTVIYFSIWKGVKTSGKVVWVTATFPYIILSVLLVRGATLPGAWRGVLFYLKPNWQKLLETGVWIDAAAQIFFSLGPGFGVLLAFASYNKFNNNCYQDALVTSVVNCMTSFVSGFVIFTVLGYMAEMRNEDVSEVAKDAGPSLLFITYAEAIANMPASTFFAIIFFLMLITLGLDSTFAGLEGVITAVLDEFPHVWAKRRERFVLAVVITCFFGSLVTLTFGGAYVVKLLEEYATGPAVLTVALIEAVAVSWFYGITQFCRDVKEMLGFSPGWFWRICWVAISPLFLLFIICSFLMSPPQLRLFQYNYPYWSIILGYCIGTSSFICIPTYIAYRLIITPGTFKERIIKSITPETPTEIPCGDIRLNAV
Sequence of Sodium-dependent noradrenaline transporter (P23975 whole entry): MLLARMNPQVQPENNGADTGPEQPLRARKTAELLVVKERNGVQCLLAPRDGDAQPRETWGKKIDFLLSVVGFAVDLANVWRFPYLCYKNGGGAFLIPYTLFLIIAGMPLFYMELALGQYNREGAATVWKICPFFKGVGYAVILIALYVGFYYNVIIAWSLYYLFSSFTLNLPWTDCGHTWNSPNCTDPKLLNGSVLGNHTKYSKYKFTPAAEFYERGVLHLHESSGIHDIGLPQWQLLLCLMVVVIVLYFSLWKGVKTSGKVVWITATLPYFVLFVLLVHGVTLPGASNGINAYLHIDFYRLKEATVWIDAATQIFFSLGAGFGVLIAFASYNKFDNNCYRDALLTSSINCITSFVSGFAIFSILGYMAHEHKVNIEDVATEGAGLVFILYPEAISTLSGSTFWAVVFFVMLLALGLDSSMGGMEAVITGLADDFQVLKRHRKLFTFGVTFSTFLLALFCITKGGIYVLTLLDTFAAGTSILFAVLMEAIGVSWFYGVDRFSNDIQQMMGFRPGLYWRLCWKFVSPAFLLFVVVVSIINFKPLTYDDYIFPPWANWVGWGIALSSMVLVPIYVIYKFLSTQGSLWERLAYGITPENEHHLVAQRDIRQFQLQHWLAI
Sequence of Sodium-dependent dopamine transporter (Q01959 whole entry): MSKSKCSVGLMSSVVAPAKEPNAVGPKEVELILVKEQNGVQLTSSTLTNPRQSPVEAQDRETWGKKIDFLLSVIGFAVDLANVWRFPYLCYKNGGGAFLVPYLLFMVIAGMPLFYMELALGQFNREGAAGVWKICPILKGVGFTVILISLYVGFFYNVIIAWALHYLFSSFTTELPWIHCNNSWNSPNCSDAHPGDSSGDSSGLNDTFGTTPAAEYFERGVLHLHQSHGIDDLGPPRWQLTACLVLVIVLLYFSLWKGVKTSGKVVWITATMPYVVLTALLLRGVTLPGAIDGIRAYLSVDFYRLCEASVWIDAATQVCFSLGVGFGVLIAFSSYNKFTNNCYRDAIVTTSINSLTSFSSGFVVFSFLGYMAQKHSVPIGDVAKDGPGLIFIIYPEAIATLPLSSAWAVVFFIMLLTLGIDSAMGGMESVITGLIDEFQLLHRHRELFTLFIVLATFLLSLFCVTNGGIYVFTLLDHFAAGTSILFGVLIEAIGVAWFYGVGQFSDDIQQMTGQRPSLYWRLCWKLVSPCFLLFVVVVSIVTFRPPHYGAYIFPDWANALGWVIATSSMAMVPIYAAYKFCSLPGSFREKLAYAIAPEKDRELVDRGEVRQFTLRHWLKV

| Ratio [1] | Ki [2] | Ki [3] | Ki [4] | Drug uptake [5] | Drug uptake [6] | Ratio [7] | logD [8] | SMILES |
| --- | --- | --- | --- | --- | --- | --- | --- | --- |
| 7.83 | 340 nM | 0.25 nM | 7.5 nM | 1.85 %ID | 0.63 %ID | 3.79 | – | CN(C)Cc1cc(OCCF)ccc1Sc1ccccc1N |
| 4.34 | > 1000 nM | 0.1 nM | 37 nM | 2.23 %ID | 2.57 %ID | 2.78 | – | CN(C)Cc1cc(OCCF)ccc1Sc1ccc(F)cc1N |
| – | – | – | – | – | – | – | 2.71 | CN(C)Cc1cc(OCC[18F])ccc1Sc1ccc(Cl)cc1N |
| 3.77 | 847 nM | 0.03 nM | 97 nM | 1.72 %ID | 1.46 %ID | 2.36 | – | CN(C)Cc1cc(OCCF)ccc1Sc1ccc(Cl)cc1N |
| 3.7 | > 1000 nM | 0.05 nM | 114 nM | 1.88 %ID | 2.16 %ID | 2.04 | – | CN(C)Cc1cc(OCCF)ccc1Sc1ccc(Br)cc1N |
| 4.36 | > 1000 nM | 0.95 nM | 95 nM | 1.43 %ID | 1.32 %ID | 2.66 | – | CN(C)Cc1cc(OCCCF)ccc1Sc1ccc(F)cc1N |
| 4.17 | > 1000 nM | 0.15 nM | > 1000 nM | 1.12 %ID | 1.15 %ID | 1.93 | – | CN(C)Cc1cc(OCCCF)ccc1Sc1ccc(Br)cc1N |
| – | – | – | – | – | – | – | 2.47 | CN(C)Cc1cc(OCC[18F])ccc1Sc1ccc(F)cc1N |
| – | – | – | – | – | – | – | 3.3 | CN(C)Cc1cc(OCCC[18F])ccc1Sc1ccc(Br)cc1N |
| – | 659 nM | 17 nM | 33 nM | – | – | – | – | CN(C)Cc1cc(O)ccc1Sc1ccccc1N |
| – | > 1000 nM | 1.2 nM | 56 nM | – | – | – | – | CN(C)Cc1cc(OCCO)ccc1Sc1ccc(F)cc1N |
| – | 443 nM | 1.3 nM | 7 nM | – | – | – | – | CN(C)Cc1cc(OCCCO)ccc1Sc1ccccc1N |
| – | 576 nM | 5 nM | 14 nM | – | – | – | – | COc1ccc(Sc2ccccc2N)c(CN(C)C)c1 |
| 7.67 | 299 nM | 1.4 nM | 12 nM | 1.23 %ID | 0.59 %ID | 3.5 | – | CN(C)Cc1cc(OCCCF)ccc1Sc1ccccc1N |
| – | – | – | – | – | – | – | 2.65 | CN(C)Cc1cc(OCCC[18F])ccc1Sc1ccc(F)cc1N |
| – | 351 nM | 1.1 nM | 11 nM | – | – | – | – | CN(C)Cc1cc(OCCO)ccc1Sc1ccccc1N |
| – | > 1000 nM | 0.21 nM | 279 nM | – | – | – | – | CN(C)Cc1cc(OCCCO)ccc1Sc1ccc(Br)cc1N |
| – | – | – | – | – | – | – | 2.54 | CN(C)Cc1cc(OCCC[18F])ccc1Sc1ccccc1N |
